Laboratory results published in ChEMBL document CHEMBL1145153, “Discovery of potent anilide inhibitors against the severe acute respiratory syndrome 3CL protease” (J Med Chem, 2005).
*1 amine or outer side, *2 acyl side, *3 side chain or, on linkers, in order; H or OH if unused. Where a SMILES comes first, the peptide text is derived from it. [ ]: non-standard residue; d: D form. The star is where a group is joined. ξ: configuration not given here. NH(2-Cl-4-NO2-phenyl) = O=[N+]([O-])c1ccc(N*)c(Cl)c1; Phe(4-F) = N[C@@H](Cc1ccc(F)cc1)C(=O)O; Thr(3ξ) = CC(O)[C@H](N)C(=O)O; Morpholide = C1CN(*)CCO1; Cbz = O=C(OCc1ccccc1)*; CO = O=C([*:1])[*:2]; Piv = CC(C)(C)C(=O)*; Propionyl = CCC(=O)*; Bz = O=C(c1ccccc1)*; X1 = CC1CCN(*)O1

Key:
[1] = Inhibitory constant against SARS-CoV 3CL protease catalyzed cleavage of fluorogenic peptide Dabcyl-KTSAVLQSGFRKME-Edans
Method in brief: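 Fluorometric cleavage assay in 20 mM Bis-Tris pH 7.0, excitation 355 nm, emission 538 nm. Enzyme stock held in 12 mM Tris-HCl pH 7.5 with NaCl, EDTA, DTT and β-ME. Initial rates measured at two fixed inhibitor concentrations across various substrate concentrations. Ki derived using double-reciprocal plots of rate versus substrate concentration.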

[2] = Concentration required to inhibit SARS-CoV 3CL protease catalyzed cleavage of fluorogenic peptide Dabcyl-KTSAVLQSGFRKME-Edans by 50%
Method in brief: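 Purified enzyme (stock held in 12 mM Tris-HCl pH 7.5, 120 mM NaCl, 0.1 mM EDTA, 1 mM DTT, 7.5 mM β-ME) at 50 nM with 6 μM substrate in 20 mM Bis-Tris pH 7.0. Cleavage followed as fluorescence increase, excitation 355 nm, emission 538 nm. IC50 taken from initial velocities plotted against inhibitor concentration.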

Structure (SMILES): CC1CCN(C(=O)N[C@H](C(=O)N[C@@H](Cc2ccccc2)C(=O)N[C@@H](Cc2ccccc2)C(=O)Nc2ccc([N+](=O)[O-])cc2Cl)C(C)C)O1 (stereo not given in full)
- Ki [1]: 2.9 µM
- IC50 [2]: 7 µM

Structure (SMILES): CN(C)c1ccc(C(=O)N[C@@H](Cc2ccccc2)C(=O)Nc2ccccc2Cl)cc1
- IC50 [2]: > 10 µM

Structure (SMILES): O=C(CCC(=O)N[C@@H](Cc1ccccc1)C(=O)Nc1ccc([N+](=O)[O-])cc1Cl)NC(Cc1ccccc1)C(=O)Nc1ccc([N+](=O)[O-])cc1Cl (stereo not given in full)
- IC50 [2]: > 50 µM

Structure (SMILES): O=C(C[C@H](O)C(=O)N[C@@H](Cc1ccccc1)C(=O)Nc1ccc([N+](=O)[O-])cc1Cl)NC(Cc1ccccc1)C(=O)Nc1ccc([N+](=O)[O-])cc1Cl (stereo not given in full)
- Ki [1]: 3.1 µM
- IC50 [2]: 4 µM

Structure (SMILES): CCCC(=O)N[C@H](C(=O)N[C@@H](CC(C)C)C(=O)N[C@@H](Cc1ccccc1)C(=O)Nc1ccc([N+](=O)[O-])cc1Cl)C(C)C
- IC50 [2]: 7 µM

Structure (SMILES): CC(C)C[C@H](NC(=O)[C@@H](NC(=O)c1ccccc1)C(C)C)C(=O)N[C@@H](Cc1ccccc1)C(=O)Nc1ccc([N+](=O)[O-])cc1Cl
- IC50 [2]: 4 µM

Structure (SMILES): CCCCCCCCCCCCCCC(Br)C(=O)N[C@@H](Cc1ccccc1)C(=O)Nc1ccc([N+](=O)[O-])cc1Cl (stereo not given in full)
- IC50 [2]: 3 µM

Structure (SMILES): CC(C)[C@H](NC(=O)c1cccs1)C(=O)C[C@@H](Cc1ccccc1)C(=O)N[C@@H](Cc1ccccc1)C(=O)Nc1ccc([N+](=O)[O-])cc1Cl
- IC50 [2]: 16 µM

Structure (SMILES): Nc1ccc(C(=O)N[C@@H](Cc2ccccc2)C(=O)Nc2ccc([N+](=O)[O-])cc2Cl)cc1N
- IC50 [2]: 2 µM

Structure (SMILES): CC(C)C[C@H](NC(=O)[C@@H](NC(=O)N1CCOCC1)C(C)C)C(=O)N[C@@H](Cc1ccccc1)C(=O)Nc1ccc([N+](=O)[O-])cc1Cl
- IC50 [2]: 19 µM

Structure (SMILES): CC(C)C[C@H](NC(=O)[C@@H](NC(=O)c1cccs1)C(C)C)C(=O)N[C@@H](Cc1ccccc1)C(=O)Nc1ccc([N+](=O)[O-])cc1Cl
- Ki [1]: 2.29 µM
- IC50 [2]: 5 µM

Structure (SMILES): CC(C)C[C@H](CC(=O)[C@@H](NC(=O)N1CCOCC1)C(C)C)C(=O)N[C@@H](Cc1ccccc1)C(=O)Nc1ccc([N+](=O)[O-])cc1Cl
- IC50 [2]: 29 µM

Structure (SMILES): CN(C)c1ccc(C(=O)N[C@@H](Cc2ccccc2)C(=O)Nc2ccccc2)cc1
- IC50 [2]: > 10 µM

Structure (SMILES): O=C(N[C@@H](Cc1ccccc1)C(=O)Nc1ccc([N+](=O)[O-])cc1Cl)c1ccccc1
- IC50 [2]: > 10 µM

Structure (SMILES): CC(C)(C)OC(=O)N[C@@H](Cc1ccccc1)C(=O)Nc1ccc([N+](=O)[O-])cc1Cl
- IC50 [2]: > 50 µM

Structure (SMILES): O=C(Nc1ccc([N+](=O)[O-])cc1Cl)C(Cc1ccccc1)NC(=O)[C@H](O)[C@@H](O)C(=O)N[C@@H](Cc1ccccc1)C(=O)Nc1ccc([N+](=O)[O-])cc1Cl (stereo not given in full)
- IC50 [2]: 5 µM

Structure (SMILES): CN(C)c1ccc(C(=O)N[C@@H](Cc2ccccc2)C(=O)Nc2ccc([N+](=O)[O-])cc2)cc1
- IC50 [2]: > 10 µM

Structure (SMILES): O=C(N[C@@H](Cc1ccccc1)C(=O)Nc1ccc([N+](=O)[O-])cc1)c1ccccc1
- IC50 [2]: > 10 µM

Structure (SMILES): CCC(=O)N[C@H](C(=O)C[C@@H](CC(C)C)C(=O)N[C@@H](Cc1ccccc1)C(=O)Nc1ccc([N+](=O)[O-])cc1Cl)C(C)C
- IC50 [2]: 27 µM

Structure (SMILES): CC(C)C[C@H](CC(=O)[C@@H](NC(=O)c1ccccc1)C(C)C)C(=O)N[C@@H](Cc1ccccc1)C(=O)Nc1ccc([N+](=O)[O-])cc1Cl
- IC50 [2]: 21 µM

Structure (SMILES): CC(C)C[C@H](CC(=O)[C@@H](NC(=O)OC(C)(C)C)C(C)C)C(=O)N[C@@H](Cc1ccccc1)C(=O)Nc1ccc([N+](=O)[O-])cc1Cl
- IC50 [2]: 19 µM

Structure (SMILES): CC(C)C[C@H](CC(=O)[C@@H](NC(=O)c1cccs1)C(C)C)C(=O)N[C@@H](Cc1ccccc1)C(=O)Nc1ccc([N+](=O)[O-])cc1Cl
- IC50 [2]: 22 µM

Structure (SMILES): CC(O)[C@H](NC(=O)[C@H](O)[C@@H](O)C(=O)N[C@H](C(=O)N[C@H](Cc1ccccc1)C(=O)Nc1ccc([N+](=O)[O-])cc1Cl)C(C)O)C(=O)N[C@@H](Cc1ccccc1)C(=O)Nc1ccc([N+](=O)[O-])cc1Cl (stereo not given in full)
- IC50 [2]: 2 µM

Structure (SMILES): CC(O)[C@H](NC(=O)C[C@@H](O)C(=O)N[C@H](C(=O)N[C@@H](Cc1ccccc1)C(=O)Nc1ccc([N+](=O)[O-])cc1Cl)C(C)O)C(=O)NC(Cc1ccccc1)C(=O)Nc1ccc([N+](=O)[O-])cc1Cl (stereo not given in full)
- IC50 [2]: 2 µM

Structure (SMILES): CN(C)c1ccc(C(=O)N[C@@H](Cc2ccccc2)C(=O)Nc2ccc([N+](=O)[O-])cc2Cl)cc1
- Ki [1]: 0.03 µM
- IC50 [2]: 0.06 µM

Structure (SMILES): CC(O)[C@H](NC(=O)CCC(=O)N[C@H](C(=O)N[C@@H](Cc1ccccc1)C(=O)Nc1ccc([N+](=O)[O-])cc1Cl)C(C)O)C(=O)NC(Cc1ccccc1)C(=O)Nc1ccc([N+](=O)[O-])cc1Cl (stereo not given in full)
- IC50 [2]: 2 µM

Structure (SMILES): CC(C)[C@H](NC(=O)c1cccs1)C(=O)N[C@@H](Cc1ccccc1)C(=O)N[C@@H](Cc1ccccc1)C(=O)Nc1ccc([N+](=O)[O-])cc1Cl
- Ki [1]: 4.3 µM
- IC50 [2]: 5 µM

Structure (SMILES): CC(C)C[C@H](NC(=O)[C@@H](NC(=O)OC(C)(C)C)C(C)C)C(=O)N[C@@H](Cc1ccccc1)C(=O)Nc1ccc([N+](=O)[O-])cc1Cl
- IC50 [2]: > 10 µM

Structure (SMILES): O=C(N[C@@H](Cc1ccccc1)C(=O)Nc1ccc([N+](=O)[O-])cc1Cl)c1ccc([N+](=O)[O-])cc1
- IC50 [2]: > 10 µM

Structure (SMILES): O=C(/C=C/c1c[nH]c2ccccc12)N[C@@H](Cc1ccccc1)C(=O)Nc1ccc([N+](=O)[O-])cc1Cl
- IC50 [2]: 3 µM

Structure (SMILES): CC(C)[C@H](NC(=O)c1ccccc1)C(=O)N[C@@H](Cc1ccc(F)cc1)C(=O)N[C@H](C(=O)N[C@@H](Cc1ccccc1)C(=O)Nc1ccc([N+](=O)[O-])cc1Cl)C(C)O (stereo not given in full) (Bz-V[Phe(4-F)][Thr(3ξ)]F-{NH(2-Cl-4-NO2-phenyl)})
- IC50 [2]: 2 µM

Structure (SMILES): CC(C)[C@H](NC(=O)OCc1ccccc1)C(=O)N[C@@H](Cc1ccccc1)C(=O)N[C@H](C(=O)N[C@@H](Cc1ccccc1)C(=O)Nc1ccc([N+](=O)[O-])cc1Cl)C(C)O (stereo not given in full) (Cbz-VF[Thr(3ξ)]F-{NH(2-Cl-4-NO2-phenyl)})
- Ki [1]: 1.51 µM
- IC50 [2]: 6 µM

Structure (SMILES): CC(C)[C@H](NC(=O)C(C)(C)C)C(=O)N[C@@H](Cc1ccccc1)C(=O)N[C@H](C(=O)N[C@@H](Cc1ccccc1)C(=O)Nc1ccc([N+](=O)[O-])cc1Cl)C(C)O (stereo not given in full) (Piv-VF[Thr(3ξ)]F-{NH(2-Cl-4-NO2-phenyl)})
- IC50 [2]: 2 µM

Structure (SMILES): CCC(=O)N[C@H](C(=O)N[C@@H](CC(C)C)C(=O)N[C@H](C(=O)N[C@@H](Cc1ccccc1)C(=O)Nc1ccc([N+](=O)[O-])cc1Cl)C(C)O)C(C)C (stereo not given in full) (Propionyl-VL[Thr(3ξ)]F-{NH(2-Cl-4-NO2-phenyl)})
- IC50 [2]: 7 µM

Structure (SMILES): CCC(=O)N[C@H](C(=O)N[C@@H](Cc1ccc(F)cc1)C(=O)N[C@H](C(=O)N[C@@H](Cc1ccccc1)C(=O)Nc1ccc([N+](=O)[O-])cc1Cl)C(C)O)C(C)C (stereo not given in full) (Propionyl-V[Phe(4-F)][Thr(3ξ)]F-{NH(2-Cl-4-NO2-phenyl)})
- IC50 [2]: 5 µM

Structure (SMILES): CC(C)C[C@H](NC(=O)[C@@H](NC(=O)N1CCOCC1)C(C)C)C(=O)N[C@H](C(=O)N[C@@H](Cc1ccccc1)C(=O)Nc1ccc([N+](=O)[O-])cc1Cl)C(C)O (stereo not given in full) ({Morpholide-CO}-VL[Thr(3ξ)]F-{NH(2-Cl-4-NO2-phenyl)})
- IC50 [2]: 16 µM

Structure (SMILES): CC1CCN(C(=O)N[C@H](C(=O)N[C@@H](Cc2ccccc2)C(=O)N[C@H](C(=O)N[C@@H](Cc2ccccc2)C(=O)Nc2ccc([N+](=O)[O-])cc2Cl)C(C)O)C(C)C)O1 (stereo not given in full) ({X1-CO}-VF[Thr(3ξ)]F-{NH(2-Cl-4-NO2-phenyl)})
- Ki [1]: 1.61 µM
- IC50 [2]: 5 µM

Structure (SMILES): O=C(Nc1ccc([N+](=O)[O-])cc1Cl)c1cc(Cl)ccc1O [NICLOSAMIDE]
- IC50 [2]: > 10 µM
